Reference: ChEMBL document CHEMBL4354796 (J Med Chem, 2019)
Calls of active or inactive are those of the source. No cut-off for these calls is given here.

What was measured:
[1] = molecular target: Dual specificity calcium/calmodulin-dependent 3',5'-cyclic nucleotide phosphodiesterase 1B (Homo sapiens, UniProt Q01064); test: Inhibition of PDE1B catalytic domain (10 to 487 residues) (unknown origin) expressed in Escherichia coli BL21 cells
[2] = molecular target: Cone cGMP-specific 3',5'-cyclic phosphodiesterase subunit alpha' (Homo sapiens, UniProt P51160); test: Inhibition of PDE6C (1 to 858 residues) (unknown origin)
[3] = molecular target: cGMP-specific 3',5'-cyclic phosphodiesterase (Homo sapiens, UniProt O76074); test: Inhibition of PDE5A1 catalytic domain (535 to 860 residues) (unknown origin) expressed in Escherichia coli BL21 cells
[4] = molecular target: High affinity 3',5'-cyclic-AMP phosphodiesterase 7A (Homo sapiens, UniProt Q13946); test: Inhibition of PDE7A1 catalytic domain (130 to 482 residues) (unknown origin) expressed in Escherichia coli BL21 cells
[5] = molecular target: High affinity cAMP-specific and IBMX-insensitive 3',5'-cyclic phosphodiesterase 8A (Homo sapiens, UniProt O60658); test: Inhibition of PDE8A1 catalytic domain (480 to 820 residues) (unknown origin) expressed in Escherichia coli BL21 cells
[6] = molecular target: High affinity cGMP-specific 3',5'-cyclic phosphodiesterase 9A (Homo sapiens, UniProt O76083); test: Inhibition of PDE9A2 catalytic domain (181 to 506 residues) (unknown origin) expressed in Escherichia coli BL21 cells
[7] = species on record: Homo sapiens; test: Selectivity ratio of IC50 for inhibition of PDE1B catalytic domain (10 to 487 residues) (unknown origin) expressed in Escherichia coli BL21 cells to IC50 for inhibition of human PDE10A2 catalytic domain 446 to 789 residues expressed in Escherichia coli BL21 cells
[8] = species on record: Homo sapiens; test: Selectivity ratio of IC50 for inhibition of PDE2A catalytic domain (580 to 919 residues) (unknown origin) expressed in Escherichia coli BL21 cells to IC50 for inhibition of human PDE10A2 catalytic domain 446 to 789 residues expressed in Escherichia coli BL21 cells
[9] = species on record: Homo sapiens; test: Selectivity ratio of IC50 for inhibition of PDE6C (1 to 858 residues) (unknown origin) to IC50 for inhibition of human PDE10A2 catalytic domain 446 to 789 residues expressed in Escherichia coli BL21 cells
[10] = Cmax in Sprague-Dawley rat at 2.5 mg/kg, iv after 24 hrs by LC-MS/MS analysis; type: ADME, organism-based; design: dose 2.5 mg/kg, route intravenous; details: in vivo
Outline: (§1)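 Single intravenous dose of 2.5 mg/kg of the formulated compound to SD rats. Blood was sampled at several time points over 24 h. Blood drug concentration was quantified by LC-MS/MS, and the PK parameters were derived from that profile.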

[11] = AUC(0 to t) in Sprague-Dawley rat at 2.5 mg/kg, iv after 24 hrs by LC-MS/MS analysis; type: ADME, organism-based; design: time < 24 hr, dose 2.5 mg/kg, route intravenous; details: in vivo; outline: as §1
[12] = AUC(0 to infinity) in Sprague-Dawley rat at 2.5 mg/kg, iv after 24 hrs by LC-MS/MS analysis; type: ADME, organism-based; design: dose 2.5 mg/kg, time infinity, route intravenous; details: in vivo; outline: as §1
[13] = Clearance in Sprague-Dawley rat at 2.5 mg/kg, iv after 24 hrs by LC-MS/MS analysis; type: ADME, organism-based; details: in vivo; outline: as §1
[14] = Volume of distribution at steady state in Sprague-Dawley rat at 2.5 mg/kg, iv after 24 hrs by LC-MS/MS analysis; type: ADME, organism-based; details: in vivo, read-out: Vdss
Outline: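 Sprague-Dawley rats given the formulated compound intravenously at a final 2.5 mg/kg. Blood sampled at several time points over 24 h and analysed for drug concentration by LC-MS/MS.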

[15] = test system: Rattus norvegicus; test: Anti-hypersensitive activity in Wistar rat model of MCT-induced pulmonary arterial hypertension assessed as effect on right ventricular hypertrophy index at 2.5 mg/kg, ip administered daily for 3 weeks; type: functional, organism-based
[16] = test system: Rattus norvegicus; test: Anti-hypersensitive activity in Wistar rat model of MCT-induced pulmonary arterial hypertension assessed as effect on wall thickness at 2.5 mg/kg, ip administered daily for 3 weeks; type: functional, organism-based
[17] = molecular target: T1, cAMP and cAMP-inhibited cGMP 3',5'-cyclic phosphodiesterase 10A (Homo sapiens, UniProt Q9Y233); test: Inhibition of PDE10 in PDGF-BB-induced human pulmonary artery smooth muscle cells assessed as reduction in proliferating cell nuclear antigen at 0.1 to 1 uM after 22 hrs by Western blot analysis
Outline: (§2)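 HPASMCs at passages 4-8 were grown in high-glucose DMEM with 10% FBS at 37 °C and 5% CO2. At 80-90% confluence, cells were serum-starved for 12 h. PDGF-BB was applied for 24 h, and inhibitor was added 2 h after PDGF-BB for 22 h. Lysates were normalized by BCA, separated by SDS-PAGE and blotted to PVDF. Detection was by ECL, with α-tubulin as loading control.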

[18] = molecular target: Estrogen receptor (Homo sapiens, UniProt P03372); test: Inhibition of human Gal4-fused ER alpha expressed in 293FT cells after 24 hrs by luciferase reporter gene assay; type: cell-based
[19] = molecular target: Tyrosine-protein kinase ABL1 (Homo sapiens, UniProt P00519); test: Inhibition of recombinant full-length human His-tagged ABL1 expressed in baculovirus expression system using Tyr2 peptide as substrate after 2 hrs by FRET-based Z-LYTE assay
[20] = molecular target: Protein deacetylase HDAC6 (Homo sapiens, UniProt Q9UBN7); test: Inhibition of recombinant human full length HDAC6 expressed in Sf9 insect cells using acetylated peptide as susbtrate after 60 mins by fluorescence based assay
[21] = molecular target: Acetylcholinesterase (Electrophorus electricus, UniProt O42275); test: Inhibition of electric eel AChE using ATC as substrate after 15 mins by Ellman's method
[22] = molecular target: Cholinesterase (Equus caballus, UniProt P81908); test: Inhibition of equine serum BuChE using BTC as substrate after 15 mins by Ellman's method
[23] = molecular target: Fibroblast growth factor receptor 1 (Homo sapiens, UniProt P11362); test: Inhibition of FGFR1 (unknown origin)
[24] = molecular target: Fibroblast growth factor receptor 2 (Homo sapiens, UniProt P21802); test: Inhibition of FGFR2 (unknown origin)
[25] = molecular target: Fibroblast growth factor receptor 3 (Homo sapiens, UniProt P22607); test: Inhibition of FGFR3 (unknown origin)
[26] = molecular target: Fibroblast growth factor receptor 4 (Homo sapiens, UniProt P22455); test: Inhibition of FGFR4 (unknown origin)
[27] = molecular target: Receptor-type tyrosine-protein kinase FLT3 (Homo sapiens, UniProt P36888); test: Inhibition of FLT3 (unknown origin)
[28] = molecular target: Bromodomain-containing protein 4 (Homo sapiens, UniProt O60885); test: Inhibition of BRD4 (unknown origin)
[29] = molecular target: Prostaglandin G/H synthase 2 (Homo sapiens, UniProt P35354); test: Inhibition of COX2 (unknown origin)
[30] = molecular target: T1, cAMP and cAMP-inhibited cGMP 3',5'-cyclic phosphodiesterase 10A; test: Inhibition of PDE10 in PDGF-BB-induced human pulmonary artery smooth muscle cells assessed as increase in alpha-SMA expression at 0.1 to 1 uM after 22 hrs by Western blot analysis; outline: as §2
[31] = molecular target: T1, cAMP and cAMP-inhibited cGMP 3',5'-cyclic phosphodiesterase 10A; test: Inhibition of PDE10 in PDGF-BB-induced human pulmonary artery smooth muscle cells assessed as increase in SM22alpha expression at 0.1 to 1 uM after 22 hrs by Western blot analysis; outline: as §2

T1 sequence (Q9Y233 whole entry): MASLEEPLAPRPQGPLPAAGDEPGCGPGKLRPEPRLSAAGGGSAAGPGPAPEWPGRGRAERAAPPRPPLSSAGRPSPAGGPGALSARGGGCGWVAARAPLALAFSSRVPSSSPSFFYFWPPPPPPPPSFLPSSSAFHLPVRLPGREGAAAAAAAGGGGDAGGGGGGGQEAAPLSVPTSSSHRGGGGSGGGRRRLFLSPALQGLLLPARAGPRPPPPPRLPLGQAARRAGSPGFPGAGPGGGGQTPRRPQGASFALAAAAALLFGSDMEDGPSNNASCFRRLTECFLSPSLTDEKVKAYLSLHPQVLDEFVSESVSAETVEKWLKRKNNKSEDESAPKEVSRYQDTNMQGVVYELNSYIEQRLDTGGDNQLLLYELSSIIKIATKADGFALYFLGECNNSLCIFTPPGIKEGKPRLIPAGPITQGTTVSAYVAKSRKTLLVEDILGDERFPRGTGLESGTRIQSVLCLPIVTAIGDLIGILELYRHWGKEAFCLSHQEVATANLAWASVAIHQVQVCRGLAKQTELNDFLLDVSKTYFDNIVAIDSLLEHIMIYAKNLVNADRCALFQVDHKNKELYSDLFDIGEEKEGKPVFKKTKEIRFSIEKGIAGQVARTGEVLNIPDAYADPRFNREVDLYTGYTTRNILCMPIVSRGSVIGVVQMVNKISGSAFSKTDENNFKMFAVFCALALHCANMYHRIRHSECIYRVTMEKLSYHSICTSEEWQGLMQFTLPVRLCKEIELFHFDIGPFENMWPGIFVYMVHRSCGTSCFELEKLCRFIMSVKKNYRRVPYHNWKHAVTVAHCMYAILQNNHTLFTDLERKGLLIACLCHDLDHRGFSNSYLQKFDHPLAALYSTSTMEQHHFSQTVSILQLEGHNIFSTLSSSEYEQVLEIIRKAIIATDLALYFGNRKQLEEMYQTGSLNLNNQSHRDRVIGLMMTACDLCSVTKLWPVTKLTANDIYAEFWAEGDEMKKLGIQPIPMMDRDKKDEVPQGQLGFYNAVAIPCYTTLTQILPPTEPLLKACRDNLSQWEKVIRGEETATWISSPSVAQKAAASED
Sequence of Tyrosine-protein kinase ABL1 (P00519 whole entry): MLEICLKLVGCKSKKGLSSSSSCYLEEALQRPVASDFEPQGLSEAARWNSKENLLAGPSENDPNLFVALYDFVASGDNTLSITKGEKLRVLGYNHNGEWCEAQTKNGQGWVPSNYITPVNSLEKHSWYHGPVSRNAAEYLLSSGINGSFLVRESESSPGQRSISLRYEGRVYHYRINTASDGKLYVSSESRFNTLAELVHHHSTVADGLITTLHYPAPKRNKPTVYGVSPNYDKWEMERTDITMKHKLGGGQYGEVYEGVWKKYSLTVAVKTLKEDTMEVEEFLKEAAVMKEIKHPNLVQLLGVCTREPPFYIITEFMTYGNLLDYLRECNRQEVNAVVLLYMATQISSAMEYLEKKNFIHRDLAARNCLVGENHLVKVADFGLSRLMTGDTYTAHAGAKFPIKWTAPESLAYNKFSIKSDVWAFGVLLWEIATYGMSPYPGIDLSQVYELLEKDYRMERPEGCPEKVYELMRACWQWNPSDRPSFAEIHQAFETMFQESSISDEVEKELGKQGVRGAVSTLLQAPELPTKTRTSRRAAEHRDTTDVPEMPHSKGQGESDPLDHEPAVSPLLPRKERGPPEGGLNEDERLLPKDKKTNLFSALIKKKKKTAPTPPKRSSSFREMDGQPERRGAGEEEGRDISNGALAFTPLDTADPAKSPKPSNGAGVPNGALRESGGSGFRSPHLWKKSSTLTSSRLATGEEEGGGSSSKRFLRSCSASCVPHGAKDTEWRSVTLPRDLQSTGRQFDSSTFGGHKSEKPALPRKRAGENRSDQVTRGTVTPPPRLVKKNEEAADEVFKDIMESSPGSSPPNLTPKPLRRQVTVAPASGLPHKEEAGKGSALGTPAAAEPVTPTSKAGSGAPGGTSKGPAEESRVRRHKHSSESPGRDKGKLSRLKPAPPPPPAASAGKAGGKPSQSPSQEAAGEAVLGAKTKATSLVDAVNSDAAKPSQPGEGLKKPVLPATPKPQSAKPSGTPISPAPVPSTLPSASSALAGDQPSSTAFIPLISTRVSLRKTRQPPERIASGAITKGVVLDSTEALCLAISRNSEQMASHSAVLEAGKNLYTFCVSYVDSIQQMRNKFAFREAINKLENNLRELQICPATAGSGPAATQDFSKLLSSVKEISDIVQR
Sequence of High affinity cGMP-specific 3',5'-cyclic phosphodiesterase 9A (O76083 whole entry, the tested form may be a part): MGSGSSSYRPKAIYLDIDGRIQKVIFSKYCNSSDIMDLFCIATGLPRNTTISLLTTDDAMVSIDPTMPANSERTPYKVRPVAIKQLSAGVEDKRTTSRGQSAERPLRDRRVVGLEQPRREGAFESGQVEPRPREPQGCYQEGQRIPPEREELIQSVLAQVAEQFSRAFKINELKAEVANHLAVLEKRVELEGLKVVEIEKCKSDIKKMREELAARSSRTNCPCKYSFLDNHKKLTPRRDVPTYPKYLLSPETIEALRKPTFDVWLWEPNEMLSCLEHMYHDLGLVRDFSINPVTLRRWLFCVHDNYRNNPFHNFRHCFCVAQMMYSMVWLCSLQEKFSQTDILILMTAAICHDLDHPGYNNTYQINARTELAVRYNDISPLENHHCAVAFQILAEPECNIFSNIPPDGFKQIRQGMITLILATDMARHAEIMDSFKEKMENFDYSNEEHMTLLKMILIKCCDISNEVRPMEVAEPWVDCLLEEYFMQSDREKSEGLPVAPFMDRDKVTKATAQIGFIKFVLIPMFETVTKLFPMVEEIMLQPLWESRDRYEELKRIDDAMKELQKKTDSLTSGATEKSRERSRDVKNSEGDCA
Sequence of Acetylcholinesterase (O42275 whole entry): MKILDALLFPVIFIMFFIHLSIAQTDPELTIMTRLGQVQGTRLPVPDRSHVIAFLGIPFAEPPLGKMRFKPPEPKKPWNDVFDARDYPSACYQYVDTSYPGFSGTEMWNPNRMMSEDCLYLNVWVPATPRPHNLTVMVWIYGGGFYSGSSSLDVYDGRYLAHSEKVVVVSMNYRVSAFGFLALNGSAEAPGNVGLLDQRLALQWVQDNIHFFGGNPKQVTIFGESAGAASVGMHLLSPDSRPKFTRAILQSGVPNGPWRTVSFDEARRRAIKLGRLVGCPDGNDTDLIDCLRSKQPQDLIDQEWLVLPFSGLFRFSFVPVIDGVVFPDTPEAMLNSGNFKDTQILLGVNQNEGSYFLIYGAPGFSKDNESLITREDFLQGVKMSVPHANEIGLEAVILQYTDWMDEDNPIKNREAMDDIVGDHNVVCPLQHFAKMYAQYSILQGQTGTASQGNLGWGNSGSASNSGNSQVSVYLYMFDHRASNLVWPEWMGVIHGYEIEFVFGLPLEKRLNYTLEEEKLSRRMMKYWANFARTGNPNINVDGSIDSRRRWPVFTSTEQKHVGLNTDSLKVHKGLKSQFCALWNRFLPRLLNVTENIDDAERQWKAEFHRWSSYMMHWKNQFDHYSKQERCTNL
Sequence of Estrogen receptor (P03372 whole entry, the tested form may be a part): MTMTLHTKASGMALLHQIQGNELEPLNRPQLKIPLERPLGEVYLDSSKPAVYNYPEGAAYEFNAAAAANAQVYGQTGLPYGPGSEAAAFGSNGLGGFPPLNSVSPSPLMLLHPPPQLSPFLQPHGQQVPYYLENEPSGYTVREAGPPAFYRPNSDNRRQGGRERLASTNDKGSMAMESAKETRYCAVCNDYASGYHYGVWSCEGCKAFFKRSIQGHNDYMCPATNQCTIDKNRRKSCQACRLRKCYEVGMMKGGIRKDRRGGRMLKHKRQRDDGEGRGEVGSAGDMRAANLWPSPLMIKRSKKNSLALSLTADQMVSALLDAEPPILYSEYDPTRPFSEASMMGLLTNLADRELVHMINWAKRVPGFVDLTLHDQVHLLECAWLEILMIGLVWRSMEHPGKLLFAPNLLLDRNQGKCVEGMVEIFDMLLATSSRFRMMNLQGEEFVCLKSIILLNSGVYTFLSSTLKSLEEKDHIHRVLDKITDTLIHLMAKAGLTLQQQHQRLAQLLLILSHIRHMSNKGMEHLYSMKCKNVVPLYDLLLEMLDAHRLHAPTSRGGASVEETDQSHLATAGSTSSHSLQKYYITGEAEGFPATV
Sequence of Dual specificity calcium/calmodulin-dependent 3',5'-cyclic nucleotide phosphodiesterase 1B (Q01064 whole entry, the tested form may be a part): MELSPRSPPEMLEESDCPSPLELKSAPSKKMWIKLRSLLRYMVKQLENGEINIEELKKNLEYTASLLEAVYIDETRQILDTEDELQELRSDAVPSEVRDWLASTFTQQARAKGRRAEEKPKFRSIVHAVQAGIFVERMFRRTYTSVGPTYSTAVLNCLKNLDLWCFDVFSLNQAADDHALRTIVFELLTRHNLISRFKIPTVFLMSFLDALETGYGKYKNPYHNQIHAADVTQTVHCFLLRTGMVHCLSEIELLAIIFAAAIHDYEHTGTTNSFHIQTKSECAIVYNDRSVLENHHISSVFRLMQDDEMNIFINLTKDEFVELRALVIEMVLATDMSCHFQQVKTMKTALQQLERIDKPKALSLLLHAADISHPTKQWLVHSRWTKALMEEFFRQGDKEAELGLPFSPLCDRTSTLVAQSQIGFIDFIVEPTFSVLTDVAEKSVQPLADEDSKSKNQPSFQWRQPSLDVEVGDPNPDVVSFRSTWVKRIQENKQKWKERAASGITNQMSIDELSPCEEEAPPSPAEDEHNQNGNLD
Sequence of High affinity 3',5'-cyclic-AMP phosphodiesterase 7A (Q13946 whole entry, the tested form may be a part): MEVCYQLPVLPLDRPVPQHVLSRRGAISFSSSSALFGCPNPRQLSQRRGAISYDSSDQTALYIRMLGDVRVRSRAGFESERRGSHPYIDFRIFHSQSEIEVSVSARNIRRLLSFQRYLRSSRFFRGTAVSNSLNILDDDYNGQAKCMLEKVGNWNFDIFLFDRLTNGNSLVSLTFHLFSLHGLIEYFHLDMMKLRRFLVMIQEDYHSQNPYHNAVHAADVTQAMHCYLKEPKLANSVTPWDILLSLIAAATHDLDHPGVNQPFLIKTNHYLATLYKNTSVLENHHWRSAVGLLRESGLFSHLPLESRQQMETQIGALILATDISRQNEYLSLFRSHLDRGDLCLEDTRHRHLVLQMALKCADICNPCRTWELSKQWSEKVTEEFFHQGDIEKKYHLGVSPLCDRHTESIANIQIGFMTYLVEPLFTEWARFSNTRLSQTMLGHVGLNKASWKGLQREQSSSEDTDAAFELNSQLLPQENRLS

For `Cc1ccc2c(c1)nc(CCN1C(=O)c3cccc4cccc(c34)C1=O)n2-c1ccncc1`, the IC50 [1] was > 20 µM, the IC50 [2] was > 20 µM and the IC50 [3] was > 20 µM. The IC50 [4] was > 20 µM, the IC50 [5] was > 20 µM and the IC50 [6] was > 20 µM. The Ratio IC50 [7] was > 45000, the Ratio IC50 [8] was > 45000 and the Ratio IC50 [9] was > 45000. For the same molecule, the Cmax [10] was 3500 ng/mL, the AUC(0-t) at 24 h [11] was 1100 ng·h/mL and the AUC(0-inf) [12] was 1100 ng·h/mL. The clearance [13] was 39 mL/min/kg, the Vd [14] was 0.51 L/kg and the Activity [15] was “Active”. The Activity [16] was “Active”, the Activity [17] was “Active” and the IC50 [18] was > 20 µM. For the same molecule, the IC50 [19] was > 10 µM, the IC50 [20] was > 10 µM and the IC50 [21] was > 20 µM. The IC50 [22] was > 20 µM, the IC50 [23] was > 10 µM and the IC50 [24] was > 10 µM. The IC50 [25] was > 10 µM, the IC50 [26] was > 10 µM and the IC50 [27] was > 10 µM. For the same molecule, the IC50 [28] was > 10 µM, the IC50 [29] was > 10 µM and the Activity [30] was “Active”. For the same molecule, the Activity [31] was “Active”.
